Experimental data published in publication PMC6467359 (Toxicological Research, 2019).
Where two headings read alike, the source gives them in different places.

Assays:
[1] = system: COX2; assay: RT-qPCR transcript expression in SKOV-3 cells, COX2; type: cell-based, human; details: SKOV-3, 24 hr, 7.309 μM, p < 0.05
Method in brief: (§1)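 SKOV-3 cells were seeded at 5 × 10^5 in 5 mL flasks and treated for 24 hr in 0.1% DMSO (vehicle control). Total RNA was column-extracted. One-step SYBR RT-qPCR used 20 ng RNA and 0.4 μM each primer: RT at 42°C for 5 min, 95°C for 10 s, then 40 cycles of 95°C 10 s / 60°C 30 s, with melt-curve check. Expression was normalised to GAPDH and compared with control; three independent repeats, one-way ANOVA with Tukey test.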

[2] = system: SKOV-3 cells; assay: MTT assay of cell viability and proliferation, SKOV-3; type: cell-based, human; details: for cytotoxicity to SKOV-3 cells relative to apigenin: ratio of IC50 values
Method in brief: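 SKOV-3 cells were seeded at 5 × 10^3 cells/well in McCoy's 5A with 10% FCS, cultured overnight, then exposed to a range of concentrations, or to 0.1% DMSO control, for 24, 48 and 72 hr. MTT was added for 3 hr, formazan was dissolved in DMSO, and A560 was read. Viability was expressed relative to control, and IC50 was read from the plot of % viable cells versus concentration; three independent repeats.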

[3] = system: NFκB; assay: RT-qPCR transcript expression in SKOV-3 cells, NFκB; type: cell-based, human; details: SKOV-3, 24 hr, 7.309 μM
[4] = system: SKOV-3 cells; assay: Cell imaging; type: cell-based, human; details: for morphological change of treated SKOV-3 cells: 48 hr, 200× magnification, α-mangostin 7.309 μM, apigenin 18.502 μM, doxorubicin 0.431 μM
[5] = system: caspase-3; assay: Caspase-3 colorimetric activity assay in treated SKOV-3 cells; type: cell-based, human; details: α-mangostin 7.309 μM
Method in brief: (§2)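 SKOV-3 cells (McCoy's 5A, 10% FCS, 37°C, 5% CO2) were seeded at 5 × 10^5 in 5 mL flasks overnight, then treated in 0.1% DMSO vehicle (DMSO-only control) for 12 and 24 hr. Cells were trypsinized and lysed on ice, and 100 μg protein was taken per well. Reactions used 10 mM DTT final and caspase-specific colorimetric substrate, 37°C for 1–2 hr, read at 400–405 nm. Done in triplicate.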

[6] = system: CCD-986Sk cells; assay: MTT assay of cell viability, CCD-986Sk skin fibroblasts; type: cell-based, human; details: for toxicity to CCD-986Sk cells: 24 hr of exposure
Method in brief: (§3)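 Untransformed human fibroblasts (CCD-986Sk skin, WI-38 lung) in MEM with 10% FCS were seeded at 1 × 10^4 cells/well, cultured overnight, then exposed to graded concentrations, or to 0.1% DMSO control, for 24 hr at 37°C, 5% CO2. MTT was added for 3 hr, formazan was dissolved in DMSO, and A560 was read. Survival was expressed relative to control, and IC50 was taken from the viability-versus-concentration plot; three independent repeats.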

[7] = system: SKOV-3 cells; assay: Cell cycle analysis by PI staining and flow cytometry; type: cell-based, human
[8] = system: WI-38 cells; assay: MTT assay of cell viability, WI-38 lung fibroblasts; type: cell-based, human; details: for IC50: read-out: IC50 value, WI-38 cells
Method in brief: as §3

[9] = system: ES2 ovarian cancer cells; details: 0.033–1.0 mg/mL, 24 hr of exposure ref 10; cited from earlier work
[10] = system: SKOV-3 ovarian cancer cells; details: 0.033–1.0 mg/mL, 24 hr of exposure ref 10; cited from earlier work
[11] = system: ovarian cancer cell line A2780; details: read-out: half maximal inhibitory concentration (IC50); A2780 ref 9; cited from earlier work
[12] = system: caspase-9; assay: Caspase-9 colorimetric activity assay in treated SKOV-3 cells; type: cell-based, human; details: SKOV-3, 24 hr
Method in brief: as §2

[13] = system: BCL2; assay: RT-qPCR transcript expression in SKOV-3 cells, BCL2; type: cell-based, human; details: SKOV-3, 24 hr, 18.502 μM, p < 0.01
Method in brief: as §1

[14] = Homo sapiens, SK-OV-3, 24 h, read-out: IC50 value at an incubation time of 24 hr
[15] = Homo sapiens, SK-OV-3, 48 h, read-out: IC50 value at an incubation time of 48 hr
[16] = Homo sapiens, SK-OV-3, 72 h, read-out: IC50 value at an incubation time of 72 hr

COc1c(O)cc2oc3cc(O)c(CC=C(C)C)c(O)c3c(=O)c2c1CC=C(C)C [α-Mangostin]
COX2 transcript expression level relative to control [1]: upregulation was significant
cytotoxicity to SKOV-3 cells relative to apigenin ([2]; 24 hr): 10.8 fold
cytotoxicity to SKOV-3 cells relative to apigenin ([2]; 72 hr): 5.9 fold
IC50 ([2]; read-out: IC50 value at an incubation time of 24 hr, SKOV-3 cells, MTT, 24 hr): 2.47 ± 0.338 µM
IC50 ([2]; read-out: IC50 value at an incubation time of 48 hr, SKOV-3 cells, MTT, 48 hr): 2.98 ± 0.054 µM
IC50 ([2]; read-out: IC50 value at an incubation time of 72 hr, SKOV-3 cells, MTT, 72 hr): 3.06 ± 0.349 µM
NFκB transcript expression level relative to control [3]: remained the same as in the control cells
morphological change of treated SKOV-3 cells [4]: mostly damaged
effect at the small-scale IC50 value in larger-scale cultures ([4]; SKOV-3, 5 × 10^5 cells in 5 mL, T25 flasks): not effective at all
caspase-3 activity vs control ([5]; SKOV-3, 12 hr): significantly (p < 0.05) increased
concentration safe for CCD-986Sk skin fibroblasts ([6]; 24 hr): less than 6.091 μM
cytotoxicity in CCD-986Sk cells, fold less than in SKOV-3 cells ([6]; 24 hr): about 4 fold
IC50 ([6]; read-out: IC50 value, CCD-986Sk cells, 24 hr of treatment, MTT): 9.8 ± 3.17 µM
cell cycle arrest ([7]; SKOV-3, after 24 hr of exposure, 7.309 μM): induced arrest at the G2/M phase
IC50 ([8]; 24 hr of treatment, MTT): 1.5 ± 0.464 µM

CC(=O)OCON=[N+]([O-])NCC(C)C [O^2-(acetoxymethyl)-1-(iso-butylamino)diazen-1-ium-1,2-diolate]
effect on proliferation [9]: reduced the proliferation
effect on proliferation [10]: reduced the proliferation

CCCCCCCCC(OCCC(C)C)c1ccc2c(c1OC)/C(=N/O)C=C/C2=N\O (stereo not shown) [(1E,4E)-6-(1-(isopentyloxy)nonyl)-5-methoxynaphthalene-1,4-dione dioxime]
IC50 [11]: 8.26 ± 0.22 µM

O=c1cc(-c2ccc(O)cc2)oc2cc(O)cc(O)c12 [Apigenin]
caspase-9 level (activity) vs control [12]: statistically significant (p < 0.01)
BCL2 transcript expression level relative to control [13]: upregulation was significant
IC50 [2, 14]: 26.5 ± 6.02 µM
IC50 [2, 15]: 21.2 ± 5.25 µM
IC50 [2, 16]: 18.2 ± 3.1 µM
morphological change of treated SKOV-3 cells [4]: Cell shrinkage
toxicity to CCD-986Sk cells [6]: nontoxic
cell survival ([6]; CCD-986Sk, 24 hr, 92.510 μM): 70%
relative cell survival ([6]; CCD-986Sk, 24 hr, 1.156–55.506 μM): 100%
cell cycle arrest (G2/M phase) ([7]; SKOV-3, after 48 hr of exposure, 18.502 μM): likewise arrested the cells
IC50 ([8]; Homo sapiens, WI-38, 24 h): 36.9 ± 0.971 µM
concentration nontoxic to the cells ([8]; WI-38, 24 hr): up to 27.753 μM
concentration that did not affect cell growth ([8]; WI-38, 24 hr): 1156 to 2313 nM

CC(=O)OCO/N=[N+](\[O-])NC(C)C [O^2-(acetoxymethyl)-1-(isopropylamino)diazen-1-ium-1,2-diolate]
effect on proliferation [9]: reduced the proliferation
effect on proliferation [10]: reduced the proliferation

COc1cccc2c1C(=O)c1c(O)c3c(c(O)c1C2=O)C[C@@](O)(C(=O)CO)C[C@@H]3O[C@H]1C[C@H](N)[C@H](O)[C@H](C)O1 [Doxorubicin, reference compound]
IC50 [2, 14]: 0.534 ± 0.084 µM
IC50 [2, 15]: 0.343 ± 0.023 µM
IC50 [2, 16]: 0.117 ± 0.008 µM
morphological change of treated SKOV-3 cells [4]: some cell blebbing
caspase-3 activity vs control ([5]; SKOV-3, 24 hr, apigenin 18.502 μM, doxorubicin 0.431 μM): not significant
toxicity to CCD-986Sk cells [6]: did not affect the growth
IC50 ([8]; Homo sapiens, WI-38, 24 h): 0.604 ± 0.156 µM
